Activity calls are given as the source filed them. The rule behind the calls is not given here.

For data set [1], the system named is Nucleic Acid. Put plainly: Binding affinity to calf thymus DNA assessed as bathochromic shift at 25 uM by UV-visible spectrophotometry. The settings on record: Bos taurus. Type of data set: nucleic-acid assay. The method, boiled down:
(§1)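 Absorption spectra were taken in 0.01 M Tris buffer, pH 7.4. Compounds were diluted from DMSO stock to a final 25 µM. Sonicated calf thymus DNA in TE buffer was added at 0–30 µM bp, with concentration set by A260. Shift of λmax (free vs bound) and % hypochromicity were recorded.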

Data set [2] has as its system L1210. Put plainly: Cytotoxicity against mouse L1210 cells after 48 hrs by MTT assay. The data set is classed as functional, cell-based. The settings on record: L1210, 48 h. The method, boiled down:
(§2)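 HL-60, L1210 and A2780 cells were grown in RPMI 1640 with 10% FBS, penicillin and streptomycin at 37 °C, 5% CO₂; HL-60 and A2780 medium also had 2 mM glutamine. Cells were exposed to 0–30 µM for 48 or 72 h. Viability was read by MTT microculture tetrazolium assay and IC50 was determined.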

The subject of data set [3] is A2780. Kind of data set: Drug uptake in human A2780 cells at 5 uM after 4 hrs by Hoechst staining based fluorescence microscopy. Type of data set: ADME, cell-based. To be noted: a2780, 4 h.
Data set [4] relates to HL-60. Put plainly: Decrease in intracellular glutathione level in human HL60 cells at 2 uM after 2 hrs by spectrophotometric analysis. The data set is classed as functional, cell-based.
Data set [5] concerns HL-60. Put plainly: Cytotoxicity against human HL60 cells after 72 hrs using trypan blue exclusion staining by DCC method. The data set is classed as functional, cell-based. To be noted: HL-60, 72 h. An outline of the steps:
(§3)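 For trypan blue dye-exclusion direct cell counting, HL-60 cells were seeded at 1 × 10⁵ cells/mL. Compound at 0–10 µM, or 1% DMSO control, was added after 24 h. Viable counts were taken after 24, 48 and 72 h. IC50 (50% inhibition of viability) came from growth curves, as mean ± S.D., n = 3.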

The test system of data set [6] is HL-60. Put plainly: Decrease in intracellular glutathione level in human HL60 cells at 2 uM after 24 hrs by spectrophotometric analysis. Type of data set: functional, cell-based.
In data set [7] the test system is Nucleic Acid. Put plainly: Binding affinity to calf thymus DNA assessed as melting temperature at 5 uM at pH 7.1 by thermal denaturation assay. Type of data set: nucleic-acid assay. The settings on record: Bos taurus.
In data set [8] the test system is A2780. Put plainly: Cytotoxicity against human A2780 cells after 48 hrs by MTT assay. The settings on record: A2780, 48 h. The data set is classed as functional, cell-based. An outline of the steps:
as §2

For data set [9], the system named is HL-60. Kind of data set: Cytotoxicity against human HL60 cells after 72 hrs by MTT assay. Type of data set: functional, cell-based. The settings on record: HL-60, 72 h. The method, boiled down: as §2
On the technique in general: Tetrazolium assays rely on reduction of a dye to a coloured formazan, in cell work by metabolically active cells.

Data set [10] concerns HL-60. Put plainly: Cytotoxicity against human HL60 cells after 48 hrs using trypan blue exclusion staining by DCC method. Type of data set: functional, cell-based. The settings on record: HL-60, 48 h. The method, boiled down: as §3
The subject of data set [11] is A2780. Put plainly: Cytotoxicity against human A2780 cells after 72 hrs by MTT assay. Type of data set: functional, cell-based. To be noted: A2780, 72 h. The method, boiled down:
as §2

Data set [12] has as its system HL-60. Put plainly: Drug uptake in human HL60 cells at 5 uM after 4 hrs by Hoechst staining based fluorescence microscopy. Type of data set: ADME, cell-based. To be noted: hl-60, 4 h. The method, boiled down:
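HL-60 cells were exposed to 5 µM for 4 h at 37 °C, 5% CO₂, then washed in PBS. Intrinsic blue fluorescence was viewed by optical and fluorescence microscopy. Untreated control cells were stained with Hoechst 33342 (10 µM, 10 min).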

Data set [13] concerns Nucleic Acid. Put plainly: Ratio of acridine orange K to compound K for calf thymus DNA by spectrofluorimetry based McGhee von Hippel method. Type of data set: nucleic-acid assay. To be noted: Bos taurus.
For data set [14], the system named is Nucleic Acid. Put plainly: Binding affinity to calf thymus DNA assessed as binding constant by spectrofluorimetry based McGhee von Hippel method. Type of data set: nucleic-acid assay. The settings on record: Bos taurus. The method, boiled down: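 Fluorescence titration used compound at 26.7 µM in 0.01 M Tris buffer (pH 7.4, 24 °C). ctDNA was added stepwise from 0 to 32 µM bp at 2 µM intervals until spectra stopped changing. Excitation was 384 nm and emission was read at 410–470 nm. Binding constant K was derived by the McGhee–von Hippel method from Scatchard plot data.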

Data set [15] has as its system Nucleic Acid. Put plainly: Binding affinity to calf thymus DNA assessed as hypochromicity at 25 uM by UV-visible spectrophotometry. Type of data set: nucleic-acid assay. To be noted: Bos taurus. An outline of the steps: as §1
In data set [16] the test system is HL-60. Kind of data set: Cytotoxicity against BSO pretreated human HL60 cells assessed as cell viability at 3 uM treated 6 hrs after BSO addition measured after 48 hrs by trypan blue exclusion assay. The data set is classed as functional, cell-based. An outline of the steps:
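HL-60 cells were pretreated 6 h with L-buthionine-sulfoximine (10 µM), then exposed to 1.5, 3.0 or 1.0 µM compound for 48 h. Viable cells were counted by trypan blue staining and expressed as percentage of all cells.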

Data set [17] concerns Nucleic Acid. Kind of data set: Ratio of proflavine K to compound K for calf thymus DNA by spectrofluorimetry based McGhee von Hippel method. The data set is classed as nucleic-acid assay. The settings on record: Bos taurus.
Data set [18] deals with HL-60. Put plainly: Induction of necrosis in human HL60 cells assessed as cell shrinking at 5 uM after 24 hrs by propidium iodide staining based fluorescence microscopy. The data set is classed as functional.
Data set [19] relates to Nucleic Acid. Kind of data set: Ratio of daunomycin K to compound K for calf thymus DNA by spectrofluorimetry based McGhee von Hippel method. The data set is classed as nucleic-acid assay. To be noted: Bos taurus.
Data set [20] concerns HL-60. Put plainly: Cytotoxicity against human HL60 cells after 48 hrs by MTT assay. The data set is classed as functional, cell-based. The settings on record: HL-60, 48 h. The method, boiled down: as §2
Data set [21] concerns L1210. Put plainly: Cytotoxicity against mouse L1210 cells after 72 hrs by MTT assay. The data set is classed as functional, cell-based. The settings on record: L1210, 72 h. The method, boiled down:
as §2

Consider `COC(=O)/C=C1\S/C(=N\c2c3ccccc3nc3ccccc23)N(C(C)(C)C)C1=O`, for which the outcome in [1], in data set [4], in data set [16] and in data set [18] was Active. For the same compound, the IC50 (usually the concentration that gives 50% inhibition) in data set [2] was 17.9 µM; in data set [5], 2.8 µM; in data set [8], above 30 µM; in data set [9], 3.7 µM; in data set [10], 3.5 µM; in [11] it was 23.7 µM. For the same compound, the half-maximal inhibitory concentration (IC50) in data set [20] stood at 5.4 µM; in data set [21] it was 20.9 µM. Further, the Drug uptake result in data set [3] and in [12] was “Active” in each case. In data set [6], the outcome was inactive. Further, the Tm – broadly, the temperature at which the thermal transition is half complete – in data set [7] is 74 °C. Moreover, the Ratio in data set [13], in data set [17] and in [19] was 10 throughout. In addition, the K in data set [14] came out at 1.37 ×10⁶ /M. Further, the Activity in data set [15] was 31.2%.
Regarding `COc1cccc2c1C(=O)c1c(O)c3c(c(O)c1C2=O)C[C@@](O)(C(C)=O)C[C@@H]3O[C@H]1C[C@H](N)[C@H](O)[C@H](C)O1`, in [14], the K turned out to be 7.09 ×10⁵ /M.
In the case of `CN(C)c1ccc2cc3ccc(N(C)C)cc3nc2c1`, the K in data set [14] is 3.19 ×10⁵ /M.

Source of the values: ChEMBL document CHEMBL2203053, “DNA binding acridine-thiazolidinone agents affecting intracellular glutathione” (Bioorg Med Chem, 2012).
